Measurements from ChEMBL document CHEMBL4673258, “Discovery of IPN60090, a Clinical Stage Selective Glutaminase-1 (GLS-1) Inhibitor with Excellent Pharmacokinetic and Physicochemical Properties” (J Med Chem, 2020).

How the values were obtained:
[1] = Oral bioavailability in Beagle dog at 3 mg/kg administered via gavage by LC-MS/MS analysis; type: ADME, organism-based, Canis lupus familiaris; details: in vivo
Procedure, shortened: (§1)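 Bis-hydrochloride salt given to male Sprague-Dawley rats (200–300 g) or male beagle dogs (7–10 kg), fasted overnight and fed 4 h postdose. IV dose 0.3 mg/kg (rat dorsal foot vein, dog cephalic vein) or PO gavage 3 mg/kg.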

[2] = Cmax in Beagle dog at 3 mg/kg, po administered via gavage by LC-MS/MS analysis; type: ADME, organism-based, Canis lupus familiaris; parameters: route oral, dose 3 mg/kg; details: in vivo
Procedure, shortened: (§2)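 Male beagle dogs (7–10 kg), fasted overnight and fed 4 h postdose, received the bis-hydrochloride salt at 3 mpk by oral gavage. Plasma concentrations by LC-MS/MS; Cmax and AUClast from the oral dose.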

[3] = Volume of distribution at steady state in Sprague-Dawley rat at 0.3 mg/kg, iv by LC-MS/MS analysis; type: ADME, organism-based; details: in vivo; procedure, shortened: as §1
[4] = Half life in Sprague-Dawley rat at 0.3 mg/kg, iv by LC-MS/MS analysis; type: ADME, organism-based; details: in vivo; procedure, shortened: as §1
[5] = Volume of distribution at steady state in Beagle dog at 0.3 mg/kg, iv by LC-MS/MS analysis; type: ADME, organism-based, Canis lupus familiaris; details: in vivo; for Vdss: 0.3 mg/kg; procedure, shortened: as §1
[6] = Oral bioavailability in Sprague-Dawley rat at 3 mg/kg administered via gavage by LC-MS/MS analysis; type: ADME, organism-based; details: in vivo; procedure, shortened: as §1
[7] = AUClast in Sprague-Dawley rat at 3 mg/kg, po administered via gavage by LC-MS/MS analysis; type: ADME, organism-based; parameters: route oral, time 0 - last, dose 3 mg/kg; details: in vivo
Procedure, shortened: (§3)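 Male Sprague-Dawley rats (200–300 g), fasted overnight and fed 4 h postdose, given the bis-hydrochloride salt at 3 mpk by oral gavage. Tail-vein blood into K2EDTA taken predose and at 0.083–24 h (0.083, 0.25, 0.5, 1, 2, 4, 8, 24 h). Plasma analysed by LC-MS/MS; Cmax and AUClast derived from the oral dose.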

[8] = AUClast in Beagle dog at 3 mg/kg, po administered via gavage by LC-MS/MS analysis; type: ADME, organism-based, Canis lupus familiaris; parameters: time 0 - last, route oral, dose 3 mg/kg; details: in vivo; procedure, shortened: as §2
[9] = Half life in Beagle dog at 0.3 mg/kg, iv by LC-MS/MS analysis; type: ADME, organism-based, Canis lupus familiaris; details: in vivo; for t1/2: 0.3 mg/kg; procedure, shortened: as §1
[10] = Cmax in Sprague-Dawley rat at 3 mg/kg, po administered via gavage by LC-MS/MS analysis; type: ADME, organism-based; parameters: route oral, dose 3 mg/kg; details: in vivo; procedure, shortened: as §3
[11] = Permeability across basolateral to apical side in human Caco-2 cells at 10 uM measured after 90 mins by LC-MS/MS analysis; type: ADME, cell-based
Procedure, shortened: (§4)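 Caco-2 monolayers grown 21–28 days on polycarbonate filter inserts, with TEER and Lucifer Yellow checked before and after. Compound at 10 μM in HBSS with 25 mM HEPES, pH 7.4. Run A→B and B→A at 37 °C for 90 min. Receiver and donor samples quantified by LC-MS/MS.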

[12] = Intrinsic clearance in dog hepatocytes […] at 2 uM measured after 15 to 120 mins by LC-MS analysis; type: ADME, cell-based, Canis lupus familiaris, Hepatocyte; details: time 15-120 min
Procedure, shortened: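 Hepatocytes at 2×10^6 viable cells/mL, mixed with an equal volume of 2 μM compound in KHB buffer. Incubated at 37 °C and quenched with ACN at 0, 15, 30, 60 and 120 min. Analysed by LC/MS, with percent remaining from peak area ratio to internal standard against 0 min. Half-life from a single-phase exponential fit.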

[13] = Permeability across apical to basolateral side in human Caco-2 cells at 10 uM measured after 90 mins by LC-MS/MS analysis; type: ADME, cell-based; procedure, shortened: as §4
[14] = rat, microsomes, 0.75 h, 1 µM
[15] = Free plasma concentration in NSG mouse xenografted with human H460 cells at 10 mg/kg, po administered as single dose via gavage measured after 24 hrs by LC-MS analysis; type: ADME, organism-based; details: in vivo
[16] = Half life in cynomolgus monkey at 0.3 mg/kg, iv by LC-MS/MS analysis; type: ADME, organism-based, Macaca fascicularis; details: in vivo
Procedure, shortened: (§5)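 Bis-hydrochloride salt dosed 0.3 mg/kg IV and 3 mg/kg PO (mouse: 3 mg/kg IV, 10 mg/kg PO); female CD-1 mice, male beagle dogs, male cynomolgus monkeys; monkeys and dogs fasted overnight and fed 4 h postdose. IV via tail (mouse) or cephalic vein; PO by oral (mouse) or nasal (monkey) gavage. K2EDTA plasma sampled predose to 24 h; LC-MS/MS. CL, Vdss, t1/2 from IV; F% from oral dose.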

[17] = AUClast in cynomolgus monkey at 3 mg/kg, po administered via gavage by LC-MS/MS analysis; type: ADME, organism-based, Macaca fascicularis; parameters: route oral, time 0 - last, dose 3 mg/kg; details: in vivo
Procedure, shortened: (§6)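 Male cynomolgus monkeys (3–5 kg), fasted overnight and fed 4 h postdose, dosed with the bis-hydrochloride salt at 3 mpk by nasal gavage. Blood from saphenous or cephalic vein into K2EDTA at predose and 0.083–24 h (0.083, 0.25, 0.5, 1, 2, 4, 8, 24 h). Plasma quantified by LC-MS/MS; Cmax and AUClast from the oral dose.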

[18] = Clearance in cynomolgus monkey at 0.3 mg/kg, iv by LC-MS/MS analysis; type: ADME, organism-based, Macaca fascicularis; details: in vivo; procedure, shortened: as §5
[19] = Free plasma concentration in NSG mouse xenografted with human H460 cells at 50 mg/kg, po administered as single dose via gavage measured after 8 hrs by LC-MS analysis; type: ADME, organism-based; details: in vivo
Procedure, shortened: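 Female NSG mice, 6–10 weeks old, bearing H460 tumours (5×10^5 cells with matrigel 1:1) of 300–400 mm³. Given a single oral gavage dose of bis-hydrochloride salt in 0.5% methylcellulose. Six animals per group. Free plasma concentration taken at 8 or 24 h, given as mean with standard deviation.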

[20] = Free plasma concentration in NSG mouse xenografted with human H460 cells at 250 mg/kg, po administered as single dose via gavage measured after 24 hrs by LC-MS analysis; type: ADME, organism-based; details: in vivo
[21] = Free plasma concentration in NSG mouse xenografted with human H460 cells at 250 mg/kg, po administered as single dose via gavage measured after 8 hrs by LC-MS analysis; type: ADME, organism-based; details: in vivo
[22] = Free plasma concentration in NSG mouse xenografted with human H460 cells at 10 mg/kg, po administered as single dose via gavage measured after 8 hrs by LC-MS analysis; type: ADME, organism-based; details: in vivo
[23] = Volume of distribution at steady state in cynomolgus monkey at 0.3 mg/kg, iv by LC-MS/MS analysis; type: ADME, organism-based, Macaca fascicularis; details: in vivo, read-out: Vdss; procedure, shortened: as §5
[24] = Half life in CD-1 mouse at 3 mg/kg, iv by LC-MS/MS analysis; type: ADME, organism-based; details: in vivo; procedure, shortened: as §5
[25] = Oral bioavailability in cynomolgus monkey at 3 mg/kg administered via gavage by LC-MS/MS analysis; type: ADME, organism-based, Macaca fascicularis; details: in vivo; procedure, shortened: as §5
[26] = Cmax in cynomolgus monkey at 3 mg/kg, po administered via gavage by LC-MS/MS analysis; type: ADME, organism-based, Macaca fascicularis; parameters: route oral, dose 3 mg/kg; details: in vivo; procedure, shortened: as §6
[27] = Volume of distribution at steady state in CD-1 mouse at 3 mg/kg, iv by LC-MS/MS analysis; type: ADME, organism-based; details: in vivo, read-out: Vdss; procedure, shortened: as §5
[28] = Clearance in Beagle dog at 0.3 mg/kg, iv by LC-MS/MS analysis; type: ADME, organism-based, Canis lupus familiaris; details: in vivo; procedure, shortened: as §5
[29] = AUClast in CD-1 mouse at 10 mg/kg, po administered via gavage by LC-MS/MS analysis; type: ADME, organism-based; parameters: time 0 - last, route oral, dose 10 mg/kg; details: in vivo
Procedure, shortened: (§7)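 Female CD-1 mice (20–30 g), food and water ad libitum, given the bis-hydrochloride salt at 10 mpk by oral gavage. Plasma quantified by LC-MS/MS; Cmax and AUClast from the oral dose.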

[30] = Oral bioavailability in CD-1 mouse at 10 mg/kg administered via gavage by LC-MS/MS analysis; type: ADME, organism-based; details: in vivo; procedure, shortened: as §5
[31] = Cmax in CD-1 mouse at 10 mg/kg, po administered via gavage by LC-MS/MS analysis; type: ADME, organism-based; parameters: route oral, dose 10 mg/kg; details: in vivo; procedure, shortened: as §7
[32] = Cmax in Sprague-Dawley rat at 2 mg/kg, po administered via gavage by LC-MS/MS analysis; type: ADME, organism-based; parameters: route oral, dose 2 mg/kg; details: in vivo
[33] = Oral bioavailability in Sprague-Dawley rat at 2 mg/kg administered via gavage by LC-MS/MS analysis; type: ADME, organism-based; details: in vivo
[34] = AUClast in Sprague-Dawley rat at 2 mg/kg, po administered via gavage by LC-MS/MS analysis; type: ADME, organism-based; parameters: route oral, time 0 - last, dose 2 mg/kg; details: in vivo
[35] = human, microsomes, 0.75 h, 1 µM
[36] = Intrinsic clearance in monkey hepatocytes […] at 2 uM measured after 15 to 120 mins by LC-MS analysis; type: ADME, cell-based, Macaca mulatta, Hepatocyte; details: rhesus monkey, time 15-120 min
[37] = Intrinsic clearance in monkey liver microsomes assessed per kg protein at 1 uM measured up to 45 mins in presence of NADPH by LC-MS/MS analysis; type: ADME, Macaca mulatta, Microsome; details: rhesus monkey, 0.75 h
[38] = Intrinsic clearance in mouse liver microsomes assessed per kg protein at 1 uM measured up to 45 mins in presence of NADPH by LC-MS/MS analysis; type: ADME, Microsome; details: 0.75 h
[39] = Intrinsic clearance in mouse hepatocytes […] at 2 uM measured after 15 to 120 mins by LC-MS analysis; type: ADME, cell-based, Hepatocyte; details: time 15-120 min

SMILES | F [1] [%] | Cmax [2] [µM] | Vdss [3] [L/kg] | t1/2 [4] [h] | Vdss [5] [L/kg] | F [6] [%] | AUClast [7] [µM·h] | AUClast [8] [µM·h] | t1/2 [9] [h] | Cmax [10] [µM] | permeability [11] | CLint [12] [mL/min/kg] | permeability [13] | also measured
CNC(=O)c1cn(C[C@H](F)CCc2ccc(NC(=O)Cc3cc(OC4CC(F)(F)C4)ccn3)nn2)nn1.Cl | 34 | 2.7 | 0.2 | 1.2 | 0.5 | 48 | 16 | 10 | 2.3 | 5.8 | – | – | – | –
CNC(=O)c1cn(C[C@H](F)CCc2ccc(NC(=O)Cc3cc(OC4CC(F)(F)C4)ccn3)nn2)nn1 | – | – | – | – | – | – | – | – | – | – | 20 10^-6 cm/s | 4 | 1.8 10^-6 cm/s | –
CNC(=O)c1cn(CCCCc2ccc(NC(=O)Cc3cc(OCC(F)(F)F)ccn3)nn2)nn1 | – | – | – | – | – | – | – | – | – | – | – | – | – | CLH [14]: 0.4 mL/min
CNC(=O)c1cn(C[C@H](F)CCc2ccc(NC(=O)Cc3cc(C(F)(F)F)cc(C)n3)nn2)nn1 | 21 | 4.5 | 0.2 | 3.3 | 0.2 | 28 | 24 | 23 | 2.6 | 4.4 | 25 10^-6 cm/s | 9 | 7.7 10^-6 cm/s | –
CNC(=O)c1cn(C[C@H](F)CCc2ccc(NC(=O)Cc3cc(OC4CC(F)(F)C4)cc(C)n3)nn2)nn1.Cl.Cl | > 100 | 31 | 0.1 | 5.3 | – | 70 | 208 | 250 | – | 32 | – | – | – | Cp(f) [15]: 6 nM; half-life [16]: 54 min; AUC(0-t) [17]: 8.7 µM·h; clearance [18]: 8 mL/min/kg; Cp(f) [19]: 0.198 µM; Cp(f) [20]: 0.316 µM; Cp(f) [21]: 0.316 µM; Cp(f) [22]: 0.029 µM; Vd [23]: 0.31 L/kg; Vd ([5]; Beagle, read-out: Vdss): 0.18 L/kg; half-life [24]: 60 min; bioavailability [25]: 72%; Cmax [26]: 6.5 µM; Vd [27]: 0.27 L/kg; half-life ([9]; Beagle): 318 min; clearance [28]: 0.59 mL/min/kg; AUClast [29]: 67 µM·h; F [30]: 89%; Cmax [31]: 19 µM
CNC(=O)c1cn(C[C@H](F)CCc2ccc(NC(=O)Cc3cc(-c4cccc(OC(F)(F)F)c4)ccn3)nn2)nn1.Cl | 8 | 0.58 | 1 | 2.7 | 0.5 | – | – | 2.5 | 2.5 | – | – | – | – | Cmax [32]: 350 nM; F [33]: 19%; AUClast [34]: 1.2 µM·h
CNC(=O)c1cn(C[C@H](F)CCc2ccc(NC(=O)Cc3cc(OC4CC(F)(F)C4)cc(C)n3)nn2)nn1 [IPN-60090] | – | – | – | – | – | – | – | – | – | – | 25 10^-6 cm/s | 7 | 5.2 10^-6 cm/s | CLH [35]: <= 0.7 ml/min; CLint [36]: 12 mL/min/kg; CLint [37]: 21 mL/min/kg; CLint [38]: 55 mL/min/kg; CLint [39]: 16 mL/min/kg
